pIC50: −log10 of the molar value. The source made the active and inactive calls. The calls are words filed in the database; no cut-off is given here.
Legend:
Plasmodium falciparum [1] = test: Antimalarial activity against chloroquine-sensitive Plasmodium falciparum 3D7; type: functional, organism-based
How it was run: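 Parasites kept in RPMI 1640 with 10% human serum, 25 mM Hepes, 25 mM NaHCO3, in A-positive human erythrocytes at 37 °C (10% O2, 5% CO2, 85% N2, 95% humidity). Twofold serial dilutions, final 0.01 to 200 µM, in 1% DMSO/RPMI; 42 h incubation. [3H]hypoxanthine uptake measured by scintillation after freeze-thaw lysis and filter harvest; IC50 by nonlinear regression of log-dose/response curves.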

Falcipain 2 = target: T1, Falcipain 2 (Plasmodium falciparum, UniProt Q9N6S8); test: Inhibition of Plasmodium falciparum W2 recombinant falcipain-2 activity
T1 sequence (Q9N6S8 whole entry): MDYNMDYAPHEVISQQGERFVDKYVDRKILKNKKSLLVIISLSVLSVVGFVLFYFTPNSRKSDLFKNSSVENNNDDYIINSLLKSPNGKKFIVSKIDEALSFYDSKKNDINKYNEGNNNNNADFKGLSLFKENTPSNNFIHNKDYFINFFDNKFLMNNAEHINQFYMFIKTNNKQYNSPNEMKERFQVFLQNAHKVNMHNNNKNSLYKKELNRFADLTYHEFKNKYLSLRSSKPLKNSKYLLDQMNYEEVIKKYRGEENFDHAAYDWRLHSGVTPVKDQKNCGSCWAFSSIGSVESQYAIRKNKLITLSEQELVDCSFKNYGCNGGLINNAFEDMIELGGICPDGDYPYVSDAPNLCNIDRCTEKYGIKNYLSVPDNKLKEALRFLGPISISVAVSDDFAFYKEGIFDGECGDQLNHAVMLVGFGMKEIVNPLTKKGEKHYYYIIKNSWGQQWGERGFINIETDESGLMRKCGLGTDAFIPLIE

Plasmodium falciparum [2] = test: Antimalarial activity against chloroquine-resistant Plasmodium falciparum Bre1; type: functional, organism-based
How it was run: (§1)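 Parasites cultured in A-positive human erythrocytes in RPMI 1640 with 10% human serum, 25 mM Hepes, 25 mM NaHCO3, 37 °C, 10% O2/5% CO2/85% N2. Compounds dissolved in DMSO 1% in RPMI, twofold serial dilutions, final […]; 42 h incubation; [3H]hypoxanthine uptake read by scintillation after freeze-thaw lysis; IC50 by nonlinear regression of log-dose/response curves.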

Plasmodium falciparum [3] = test: Antimalarial activity against chloroquine-resistant Plasmodium falciparum FCR3; type: functional, organism-based; how it was run: as §1
Plasmodium falciparum [4] = test: Antimalarial activity against chloroquine-resistant Plasmodium falciparum W2; type: functional, organism-based; how it was run: as §1
Plasmodium falciparum [5] = test: Antimalarial activity against Plasmodium falciparum W2 as food vacuole abnormality; type: functional, organism-based

With `C/C(=N\NC(=S)NCCCNc1ccnc2cc(Cl)ccc12)c1ccc(Br)cc1` the IC90 (Plasmodium falciparum [1]) was 25.8 µM and the pIC50 (Falcipain 2) was < 4.70.
With `CCN(CC)CCCC(C)Nc1ccnc2cc(Cl)ccc12` (stereo not drawn) [CHLOROQUINE] the IC90 (Plasmodium falciparum [2]) was 0.722 µM, the IC90 (Plasmodium falciparum [3]) was 1.18 µM and the IC90 (Plasmodium falciparum [1]) was 0.0417 µM. It also gave an IC90 (Plasmodium falciparum [4]) of 0.992 µM.
For `C/C(=N\NC(=S)NCCNc1ccnc2cc(Cl)ccc12)c1ccc(Br)cc1`, the IC90 (Plasmodium falciparum [1]) was 26.3 µM and the pIC50 (Falcipain 2) was 4.89.
For `C/C(=N\NC(=S)NCCCNc1ccnc2cc(Cl)ccc12)c1ccc(Cl)c(Cl)c1`, the IC90 (Plasmodium falciparum [1]) was 1.4 µM and the pIC50 (Falcipain 2) was < 4.70.
With `C/C(=N\NC(=S)NCCNc1ccnc2cc(Cl)ccc12)c1ccc(Cl)c(Cl)c1` the IC90 (Plasmodium falciparum [1]) was 2.4 µM, the pIC50 (Falcipain 2) was 5.35 and the Activity (Plasmodium falciparum [5]) was “Active”.
